Laboratory results reported in ChEMBL document CHEMBL3763152, “Synthesis and evaluation of orally active small molecule HIV-1 Nef antagonists” (Bioorg Med Chem Lett, 2016).
Active and inactive are the calls of the source. The calls are words filed in the database; no cut-off is given here.

Assays:
[1] = system: Human immunodeficiency virus 1; experiment: Binding affinity to recombinant HIV1 Nef N126Q mutant at 10 uM by SPR assay
Method in brief: (§1)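 Wild-type, N126A and N126Q Nef were expressed in bacteria and purified to homogeneity. Each was covalently coupled to a CM5 biosensor chip. Compound was injected at a final 10 μM, in triplicate, and binding was measured by SPR on a Biacore T100.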

[2] = Clearance in C3H mouse at 2 mg/kg, iv by LC-MS analysis; type: ADME, organism-based; conditions: in vivo
Method in brief: (§2)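 Plasma drug levels measured by LC-MS over time. Tmax, Cmax, AUClast, AUCinf, T1/2, Vss, clearance and %F were derived from the plasma concentration–time data.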

[3] = Volume of distribution at steady state in C3H mouse at 2 mg/kg, iv by LC-MS analysis; type: ADME, organism-based; conditions: in vivo, read-out: Vdss; method in brief: as §2
[4] = AUC(infinity) in C3H mouse at 10 mg/kg, po administered through solution of 5% N-methyl -2-pyrrolidone and 5% solutol in saline by LC-MS analysis; type: ADME, organism-based; set-up: dose 10 mg/kg, route oral, time infinity; conditions: in vivo; method in brief: as §2
[5] = Binding affinity to recombinant HIV1 Nef by SPR assay; set-up: species or system Human immunodeficiency virus 1
Method in brief: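 Recombinant purified Nef was immobilized on a CM5 chip, and compound was injected over a concentration range in triplicate. Binding isotherms were fitted with a heterogeneous ligand model, and KD was taken from the kinetic constants of the higher-affinity component. No binding means none seen at >50 μM compound.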

[6] = Oral bioavailability in C3H mouse at 10 mg/kg administered through solution of 5% N-methyl -2-pyrrolidone and 5% solutol in saline by LC-MS analysis; type: ADME, organism-based; conditions: in vivo; method in brief: as §2
[7] = system: Human immunodeficiency virus 1; experiment: Binding affinity to recombinant HIV1 Nef N126A mutant at 10 uM by SPR assay; method in brief: as §1
[8] = system: Mus musculus; experiment: Acute toxicity in C3H mouse assessed as overall behavior at 2.5 mg/kg, iv SID for 4 days; type: organism-based; conditions: in vivo, 96 h
[9] = system: Mus musculus; experiment: Acute toxicity in C3H mouse assessed as change in body weight at 2.5 mg/kg, po SID for 4 days; conditions: in vivo, 96 h
[10] = Cmax in C3H mouse at 10 mg/kg, po administered through solution of 5% N-methyl -2-pyrrolidone and 5% solutol in saline by LC-MS analysis; type: ADME, organism-based; set-up: dose 10 mg/kg, route oral; conditions: in vivo; method in brief: as §2
[11] = Cytotoxicity against human TZM-bl cells by Cell Titer Blue assay; type: cell-based
Method in brief: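 TZM-bl reporter cells were treated with compound and viability was read by Cell Titer Blue. CC50 is the concentration giving 50% loss of viability.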

[12] = AUC(last) in C3H mouse at 10 mg/kg, po administered through solution of 5% N-methyl -2-pyrrolidone and 5% solutol in saline by LC-MS analysis; type: ADME, organism-based; set-up: dose 10 mg/kg, time 0 - last, route oral; conditions: in vivo; method in brief: as §2
[13] = Cmax in C3H mouse at 2 mg/kg, iv by LC-MS analysis; type: ADME, organism-based; set-up: dose 2 mg/kg, route intravenous; conditions: in vivo; method in brief: as §2
[14] = AUClast in C3H mouse at 2 mg/kg, iv by LC-MS analysis; type: ADME, organism-based; set-up: dose 2 mg/kg, route intravenous, time 0 - last; conditions: in vivo; method in brief: as §2
[15] = AUC(infinity) in C3H mouse at 2 mg/kg, iv by LC-MS analysis; type: ADME, organism-based; set-up: dose 2 mg/kg, time infinity, route intravenous; conditions: in vivo; method in brief: as §2
[16] = Half life in C3H mouse at 2 mg/kg, iv by LC-MS analysis; type: ADME, organism-based; conditions: in vivo; method in brief: as §2
[17] = system: Human immunodeficiency virus 1; experiment: Antiviral activity against HIV1 NL4-3 infected in TZM-bl cells incubated for 3 hrs measured after 48 hrs by luciferase reporter gene assay; type: functional, organism-based; conditions: Human immunodeficiency virus 1, NL4-3, TZM-bl
Method in brief: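 TZM-bl reporter cells carry a luciferase gene driven by the HIV-1 LTR. Cells were infected short-term with HIV-1, and Nef-dependent infectivity was read out by luciferase. IC50 was derived from this read-out.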

[18] = Tmax in C3H mouse at 10 mg/kg, po administered through solution of 5% N-methyl -2-pyrrolidone and 5% solutol in saline by LC-MS analysis; type: ADME, organism-based; conditions: in vivo; method in brief: as §2
[19] = system: Mus musculus; experiment: Acute toxicity in C3H mouse assessed as body condition at 2.5 mg/kg, po SID for 4 days; conditions: in vivo, 96 h
[20] = Cytotoxicity against human U87MG cells expressing CD4 and CXCR4 up to 10 uM by Cell Titer Blue assay; type: cell-based; conditions: u-87mg atcc
[21] = system: Human immunodeficiency virus 1; experiment: Binding affinity to recombinant HIV1 Nef at >50 uM by SPR assay
[22] = system: U-87MG ATCC; experiment: Inhibition of Nef-dependent HIV1 NL4-3 replication infected in human U87MG cells expressing CD4 and CXCR4 at 3 uM incubated for 1 hr measured after 4 days by immunoassay; type: cell-based; conditions: Human immunodeficiency virus 1
Method in brief: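 U87MG/CD4/CXCR4 cells received compound at 3 μM final; wild-type or ΔNef HIV-1 NL4-3 was added one hour later. Replication was measured at 4 days as p24 Gag by AlphaLISA ELISA and expressed as percent of DMSO control, mean ± S.E., n=4.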

[23] = system: Mus musculus; experiment: Acute toxicity in C3H mouse assessed as overall behavior at 5 mg/kg, iv SID for 4 days; type: organism-based; conditions: in vivo, 96 h
[24] = AUC(infinity) in C3H mouse at 10 mg/kg, po administered through suspension of 0.5% w/v sodium-carboxymethyl cellulose with 0.1% v/v Tween80 by LC-MS analysis; type: ADME, organism-based; set-up: dose 10 mg/kg, route oral, time infinity; conditions: in vivo; method in brief: as §2
[25] = system: Mus musculus; experiment: Acute toxicity in C3H mouse assessed as body condition at 50 mg/kg, po SID for 5 days; type: organism-based; conditions: in vivo, 120 h
[26] = Tmax in C3H mouse at 10 mg/kg, po administered through suspension of 0.5% w/v sodium-carboxymethyl cellulose with 0.1% v/v Tween80 by LC-MS analysis; type: ADME, organism-based; conditions: in vivo; method in brief: as §2
[27] = system: Mus musculus; experiment: Acute toxicity in C3H mouse assessed as change in body weight at 10 mg/kg, po BID for 4 days; type: organism-based; conditions: in vivo, 96 h
[28] = system: Mus musculus; experiment: Acute toxicity in C3H mouse assessed as change in body weight at 5 mg/kg, po SID for 4 days; conditions: in vivo, 96 h
[29] = system: Mus musculus; experiment: Acute toxicity in C3H mouse assessed as body condition at 10 mg/kg, po BID for 4 days; type: organism-based; conditions: in vivo, 96 h
[30] = system: Mus musculus; experiment: Acute toxicity in C3H mouse assessed as overall behavior at 50 mg/kg, po SID for 5 days; type: organism-based; conditions: in vivo, 120 h
[31] = system: Mus musculus; experiment: Acute toxicity in C3H mouse assessed as change in body weight at 50 mg/kg, po SID for 5 days; type: organism-based; conditions: in vivo, 120 h
[32] = Cmax in C3H mouse at 10 mg/kg, po administered through suspension of 0.5% w/v sodium-carboxymethyl cellulose with 0.1% v/v Tween80 by LC-MS analysis; type: ADME, organism-based; set-up: dose 10 mg/kg, route oral; conditions: in vivo; method in brief: as §2
[33] = system: Mus musculus; experiment: Acute toxicity in C3H mouse assessed as body condition at 5 mg/kg, iv SID for 4 days; type: organism-based; conditions: in vivo, 96 h
[34] = AUC(last) in C3H mouse at 10 mg/kg, po administered through suspension of 0.5% w/v sodium-carboxymethyl cellulose with 0.1% v/v Tween80 by LC-MS analysis; type: ADME, organism-based; set-up: dose 10 mg/kg, route oral, time 0 - last; conditions: in vivo; method in brief: as §2
[35] = system: Mus musculus; experiment: Acute toxicity in C3H mouse assessed as overall behavior at 10 mg/kg, po BID for 4 days; type: organism-based; conditions: in vivo, 96 h
[36] = system: Mus musculus; experiment: Acute toxicity in C3H mouse assessed as change in body weight at 100 mg/kg, po SID for 12 days; type: organism-based; conditions: in vivo, 288 h
[37] = system: Mus musculus; experiment: Acute toxicity in C3H mouse assessed as body condition at 100 mg/kg, po SID for 12 days; type: organism-based; conditions: in vivo, 288 h
[38] = system: Mus musculus; experiment: Acute toxicity in C3H mouse assessed as overall behavior at 100 mg/kg, po SID for 12 days; type: organism-based; conditions: in vivo, 288 h

## NC(=S)n1nc(-c2ccc([N+](=O)[O-])cc2)c(/N=N/c2cccc(Cl)c2)c1O
[1]
  Activity: inactive
[2]
  clearance: 3.41 mL/min/kg
[3]
  Vd: 0.37 L/kg
[4]
  AUC(0-inf): 1020 ng·h/mL
[5]
  Kd: 0.0819 µM
[6]
  bioavailability: 2%
[7]
  Activity: inactive
[8]
  Activity: Non-toxic
[9]
  Activity: Non-toxic
[10]
  Cmax: 418 ng/mL
[11]
  CC50: 10 µM
[12]
  AUC(0-t): 963 ng·h/mL
[13]
  Cmax: 3960 ng/mL
[14]
  AUC(0-t): 9780 ng·h/mL
[15]
  AUC(0-inf): 9790 ng·h/mL
[16]
  half-life: 128 min
[17]
  IC50: 2.53 µM
[18]
  Tmax: 30 min
[19]
  Activity: Non-toxic

## O=[N+]([O-])c1ccc(-c2n[nH]c(O)c2Cc2cccc(Cl)c2)cc1
[20]
  Activity: Non-toxic
[11]
  CC50: > 10 µM
[21]
  Activity: inactive
[17]
  IC50: > 10 µM
[22]
  inhibition: inactive

## NC(=S)n1nc(-c2ccc([N+](=O)[O-])cc2)c(CCc2cccc(Cl)c2)c1O
[1]
  Activity: inactive
[2]
  clearance: 13.5 mL/min/kg
[23]
  Activity: Non-toxic
[24]
  AUC(0-inf): 9480 ng·h/mL
[3]
  Vd: 0.83 L/kg
[4]
  AUC(0-inf): 6430 ng·h/mL
[5]
  Kd: 0.159 µM
[25]
  Activity: Non-toxic
[6]
  bioavailability: 53%
[26]
  Tmax: 30 min
[27]
  Activity: Non-toxic
[28]
  Activity: Non-toxic
[7]
  Activity: inactive
[20]
  Activity: Non-toxic
[29]
  Activity: Non-toxic
[10]
  Cmax: 2370 ng/mL
[11]
  CC50: > 10 µM
[12]
  AUC(0-t): 6300 ng·h/mL
[13]
  Cmax: 4420 ng/mL
[14]
  AUC(0-t): 2130 ng·h/mL
[15]
  AUC(0-inf): 2150 ng·h/mL
[30]
  Activity: Non-toxic
[31]
  Activity: Non-toxic
[17]
  IC50: 0.69 µM
[18]
  Tmax: 15 min
[22]
  inhibition: Active
[32]
  Cmax: 5610 ng/mL
[33]
  Activity: Non-toxic
[34]
  AUC(0-t): 9030 ng·h/mL
[35]
  Activity: Non-toxic

## NC(=S)n1nc(-c2ccc([N+](=O)[O-])cc2)c(Cc2cccc(Cl)c2)c1O
[1]
  Activity: inactive
[2]
  clearance: 8.56 mL/min/kg
[24]
  AUC(0-inf): 11500 ng·h/mL
[3]
  Vd: 0.79 L/kg
[4]
  AUC(0-inf): 18800 ng·h/mL
[5]
  Kd: 0.15 µM
[6]
  bioavailability: 100%
[26]
  Tmax: 30 min
[7]
  Activity: inactive
[20]
  Activity: Non-toxic
[10]
  Cmax: 5810 ng/mL
[11]
  CC50: > 10 µM
[12]
  AUC(0-t): 18600 ng·h/mL
[36]
  Activity: Non-toxic
[37]
  Activity: Non-toxic
[13]
  Cmax: 2800 ng/mL
[14]
  AUC(0-t): 2960 ng·h/mL
[15]
  AUC(0-inf): 3000 ng·h/mL
[16]
  half-life: 94.8 min
[38]
  Activity: Non-toxic
[17]
  IC50: 3.54 µM
[18]
  Tmax: 60 min
[22]
  inhibition: Active
[32]
  Cmax: 3400 ng/mL
[34]
  AUC(0-t): 10700 ng·h/mL

## O=[N+]([O-])c1ccc(-c2n[nH]c(O)c2CCc2cccc(Cl)c2)cc1
[20]
  Activity: Non-toxic
[11]
  CC50: > 10 µM
[21]
  Activity: inactive
[17]
  IC50: > 10 µM
[22]
  inhibition: inactive
